In ChEMBL document CHEMBL1125914, “Activity of acyclic 6-(phenylselenenyl)pyrimidine nucleosides against human immunodeficiency viruses in primary lymphocytes” (J Med Chem, 1991):

Legend:
[1] = tested on: Vero; test: Antiviral activity against Vero cells, infected with HSV-1.; type: functional, cell-based; settings: Chlorocebus sabaeus
Procedure, shortened: (§1)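 Plaque reduction assay in Vero cells infected with HSV-1 strain F. Median effective concentration taken from the concentration-response curve by the Chou–Talalay median-effect method.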

[2] = Antiviral activity against human peripheral blood mononuclear cells, infected with HIV-1(strain LAV).; type: functional
Procedure, shortened: (§2)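 Primary human PBM cells infected with virus and exposed to compound. Virus in cell supernatant was quantified on day 6 post-infection by reverse transcriptase assay using poly(rA)n-oligo(dT)12-18 template-primer on disrupted virions. EC50 derived from the concentration-response curve by the Chou–Talalay median-effect method.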

[3] = The compound was tested for toxicity in Vero cells.; type: cell-based; settings: Chlorocebus sabaeus (African green monkey)
[4] = tested on: Vero; test: Antiviral activity against Vero cells, infected with HSV-1; type: functional, cell-based; settings: Chlorocebus sabaeus; procedure, shortened: as §1
[5] = The compound was tested for toxicity in Vero cells; type: cell-based; settings: Chlorocebus sabaeus (African green monkey)
[6] = Antiviral activity against human peripheral blood mononuclear cells, infected with HIV-2(strain ROD-2); type: functional
Procedure, shortened: (§3)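 Human PBM cells were infected with HIV-1 strain LAV or HIV-2 strain ROD-2. On day 6 after infection, virus in the cell supernatant was quantitated by reverse transcriptase assay using poly(rA)n-oligo(dT)12-18 as template-primer. EC50 was derived from the concentration-response curve by the Chou–Talalay median-effect method.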

[7] = Antiviral activity against human peripheral blood mononuclear cells, infected with HIV-1(strain LAV); type: functional; procedure, shortened: as §3
[8] = The compound was tested for toxicity in peripheral blood mononuclear cells; type: functional, Homo sapiens
[9] = tested on: Nucleic Acid; test: Inhibitory activity against DNA polymerase-alpha derived from peripheral blood mononuclear cells; parameters: species or system Homo sapiens
Procedure, shortened: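 Selectivity counter-screen against DNA polymerase α purified from human PBM cells. Median inhibitory concentration derived from the concentration-response curve by the Chou–Talalay median-effect method.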

[10] = The compound was tested for toxicity in peripheral blood mononuclear cells.; type: functional, Homo sapiens
[11] = molecular target: T1, Human immunodeficiency virus type 1 reverse transcriptase (Human immunodeficiency virus 1, UniProt Q72547); test: Inhibition of HIV-1 reverse transcriptase.
[12] = Antiviral activity against human peripheral blood mononuclear cells, infected with HIV-2(strain ROD-2).; type: functional; procedure, shortened: as §2
[13] = molecular target: T1, Human immunodeficiency virus type 1 reverse transcriptase; test: Inhibition of HIV-1 reverse transcriptase recombinant p66

O=c1[nH]c(=O)n(COCCO)cc1Cl
EC50 [1]: > 100 µM | EC50 [2]: > 100 µM | IC50 [3]: > 100 µM

O=c1[nH]c(=O)n(COCCO)c([Se]c2ccccc2)c1Cl
EC50 [4]: > 100 µM | IC50 [5]: 7.5 µM | EC50 [6]: 7.9 µM | EC50 [7]: 3.1 µM | IC50 [8]: > 100 µM | IC50 [9]: > 100 µM

Cc1c([Se]c2ccccc2)n(COCCO)c(=O)[nH]c1=O
EC50 [4]: > 100 µM | IC50 [5]: > 100 µM | EC50 [6]: 25.6 µM | EC50 [7]: 0.96 µM | IC50 [8]: > 200 µM | IC50 [9]: > 100 µM

Cc1c([Se]c2ccccc2)n(COCCO)c(=S)[nH]c1=O
EC50 [4]: > 100 µM | IC50 [5]: 60.7 µM | EC50 [6]: 5.8 µM | EC50 [7]: 2.8 µM | IC50 [8]: > 100 µM | IC50 [9]: > 100 µM

O=c1ccn(COCCO)c(=O)[nH]1
EC50 [4]: > 100 µM | IC50 [5]: > 100 µM | EC50 [7]: > 100 µM | IC50 [8]: > 100 µM

O=c1cc([Se]c2ccccc2)n(COCCO)c(=O)[nH]1
EC50 [4]: > 200 µM | IC50 [5]: > 100 µM | EC50 [6]: 9.6 µM | EC50 [7]: 13 µM | IC50 [8]: > 100 µM | IC50 [9]: > 100 µM

Cc1cn(COCCO)c(=O)[nH]c1=O
EC50 [1]: > 100 µM | EC50 [2]: > 100 µM | IC50 [10]: > 100 µM | IC50 [3]: > 100 µM

O=c1[nH]c(=O)n(COCCO)cc1F
EC50 [1]: > 100 µM | EC50 [2]: > 100 µM | IC50 [10]: 67 µM | IC50 [3]: > 100 µM

O=c1[nH]c(=O)n(COCCO)cc1Br
EC50 [1]: > 100 µM | EC50 [2]: > 100 µM | IC50 [10]: 100 µM | IC50 [3]: > 100 µM

Cc1cn(COCCO)c(=S)[nH]c1=O
EC50 [1]: > 100 µM | EC50 [2]: > 100 µM | IC50 [10]: > 100 µM | IC50 [3]: > 100 µM

O=c1[nH]c(=O)n(COCCO)c([Se]c2ccccc2)c1F
EC50 [4]: > 100 µM | IC50 [5]: 25.7 µM | EC50 [6]: 9.1 µM | EC50 [7]: 2 µM | IC50 [8]: > 100 µM | IC50 [9]: > 100 µM

O=c1[nH]c(=O)n(COCCO)c([Se]c2ccccc2)c1Br
EC50 [4]: > 100 µM | IC50 [5]: 8.2 µM | EC50 [6]: 2 µM | EC50 [7]: 3.7 µM | IC50 [8]: > 100 µM | IC50 [9]: > 100 µM

Cc1c(Sc2ccccc2)n(COCCO)c(=O)[nH]c1=O [HEPT]
IC50 [11]: 17.5 µM | EC50 [12]: > 100 µM | EC50 [1]: > 100 µM | EC50 [2]: 5.3 µM | IC50 [10]: > 100 µM | IC50 [3]: > 100 µM | IC50 [9]: > 100 µM

Cc1cn([C@H]2C[C@H](N=[N+]=[N-])[C@@H](CO)O2)c(=O)[nH]c1=O [ZIDOVUDINE]
EC50 [4]: > 100 µM | IC50 [5]: 26 µM | EC50 [6]: < 0.002 µM | EC50 [7]: 0.004 µM | IC50 [8]: > 100 µM | IC50 [13]: < 0.1 µM | IC50 [9]: > 100 µM
